From PubChem
Hits are enriched below; roughly 1% of the tested compounds scored in any of these assays.
Furin inh: human furin inhibitors, primary screen, biochemical, fluorescence intensity; purified furin, fluorogenic substrate cleavage; inhibition, % at 20 µM or 30 µM; 220,000 tested, 0.061% active; AID 463115, 2010; in the data active = inhibition above about 25%
Target sequence (P09958 108-714 limits assumed): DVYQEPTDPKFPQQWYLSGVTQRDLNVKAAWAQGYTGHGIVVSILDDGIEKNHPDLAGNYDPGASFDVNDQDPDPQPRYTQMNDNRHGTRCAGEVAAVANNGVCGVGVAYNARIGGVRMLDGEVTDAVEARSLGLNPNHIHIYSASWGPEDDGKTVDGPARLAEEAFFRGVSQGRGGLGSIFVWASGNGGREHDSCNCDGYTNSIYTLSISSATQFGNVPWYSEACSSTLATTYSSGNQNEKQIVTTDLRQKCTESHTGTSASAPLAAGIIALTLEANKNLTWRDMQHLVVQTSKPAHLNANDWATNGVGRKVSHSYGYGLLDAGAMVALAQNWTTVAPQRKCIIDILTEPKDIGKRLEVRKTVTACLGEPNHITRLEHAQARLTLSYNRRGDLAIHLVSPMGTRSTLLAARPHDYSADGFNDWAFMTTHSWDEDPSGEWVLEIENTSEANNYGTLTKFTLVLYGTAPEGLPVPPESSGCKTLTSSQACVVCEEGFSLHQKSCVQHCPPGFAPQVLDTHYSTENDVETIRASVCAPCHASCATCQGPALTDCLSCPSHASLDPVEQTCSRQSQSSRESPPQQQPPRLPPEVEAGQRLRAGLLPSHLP
KLK5 inh: human KLK5 protease inhibitors, primary screen, biochemical, 1536-well | recombinant hK5, fluorogenic AMC substrate cleavage | 210,000 tested, 0.59% active | inhibition, % at 5 µM | Kallikrein-5 (Homo sapiens), Q9Y337;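 active = inhibition of 40% or more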;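 also: 0% = enzyme controls without compound and 100% = no-enzyme blanks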
Thrombin inh: human alpha-thrombin inhibitors, primary screen, counter-screen for coagulation protease inhibitor project, biochemical, 1536-well, fluorogenic AMC substrate | Boc-VPR-AMC fluorogenic substrate cleavage | inhibition, % at 5 µM | 220,000 tested, 0.26% active;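 active = inhibition at or above 40%; inactive = inhibition below 40%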;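 also: 0% = enzyme with no compound and 100% = wells without enzyme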
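Material: human alpha-thrombin enzyme / Medium: pH 7.5 Tris (50 mM) with NaCl 150 mM, Tween 20 0.05% / Compound: single-point dosing at 5 µM, 0.2% DMSO / Incubation: enzyme reaction carried out at room temperature / Detection: AMC fluorescence, 355/460 nm / Read-out basis: percent inhibition scaled between no-compound controls and no-enzyme blanks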
FXIa inh: human FXIa protease inhibitors, primary screen, biochemical, 1536-well; AID 798, 2007; purified FXIa, Boc-Glu-Ala-Arg-AMC fluorogenic substrate; Coagulation factor XI (Homo sapiens), P03951; 220,000 tested, 0.14% active; inhibition, % at 5 µM;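 active = inhibition of at least 40%; inactive = inhibition below 40%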;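 also: fluorescence of freed AMC excited at 355 nm; 0% = enzyme without compound and 100% = no enzyme blank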
HSV augment: enhancers of HSV replication in host cells, fold increase, host cell viability | HSV replication augmentation in cells | maximum fold increase | 220,000 tested, 0.005% active | AID 1956, 2009; in the data active = maximum fold increase above about 1.5; tested in PC3 cells
FXIIa inh: human FXIIa protease inhibitors, primary screen, biochemical, 1536-well | Coagulation factor XII (Homo sapiens), P00748 | purified FXIIa, Boc-QGR-AMC fluorogenic substrate, 2 h | inhibition, % at 5 µM | 220,000 tested, 0.3% active | AID 800, 2007; in the data active = inhibition above about 40%;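 also: 0% = enzyme with no compound and 100% = blank without enzyme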
Active calls of the source: *.

How did Cc1ccc(OCC(=O)N2CCCCC2)c(Br)c1 do in these assays?
Furin inh: -20; KLK5 inh: 48*; Thrombin inh: 3; FXIa inh: -1; HSV augment: inactive; FXIIa inh: 1

What do the screens show for `CC(C)Oc1ccc(N2CC(C(=O)NC3=NCCS3)CC2=O)cc1` (centres undefined)?
Furin inh: -11; KLK5 inh: 18; Thrombin inh: 41*; FXIa inh: 30; HSV augment: inactive; FXIIa inh: 29

How did CN(Cc1cn(C)nc1-c1cccc(Cl)c1)C1CCOCC1 do in these assays?
Furin inh: 1; KLK5 inh: 12; Thrombin inh: 9; FXIa inh: 8; HSV augment: inactive; FXIIa inh: 11

How did Cc1cccc(-n2c(=S)[nH]c3c(oc4ccccc43)c2=O)c1 do in these assays?
Furin inh: 3; KLK5 inh: 18; Thrombin inh: 11; FXIa inh: 11; HSV augment: inactive; FXIIa inh: 11

What do the screens show for `CCCC1=NN(C(=O)Cc2ccc([N+](=O)[O-])cc2)C(O)(C(F)(F)F)C1` (centres undefined)?
Furin inh: -12; KLK5 inh: -23; Thrombin inh: -2; FXIa inh: -7; HSV augment: inactive; FXIIa inh: -4

What do the screens show for `CC(C)N(C(=O)COC(=O)c1cccc(C(=O)OCC(=O)N(C(C)C)C(C)C)n1)C(C)C`?
Furin inh: -22; KLK5 inh: -9; Thrombin inh: -8; FXIa inh: -19; HSV augment: inactive; FXIIa inh: 1

Results for O=C(Nc1ccccc1-c1nnn(CC(=O)N2CCc3ccccc3C2)n1)C1CCC1 ?
Furin inh: -7; KLK5 inh: 56*; Thrombin inh: 3; FXIa inh: -2; HSV augment: inactive; FXIIa inh: 12

Results for CSc1ccccc1C(=O)C1CCCN(C(=O)c2csnn2)C1 (centres undefined) ?
Furin inh: -18; KLK5 inh: -1; Thrombin inh: -15; FXIa inh: -2; HSV augment: inactive; FXIIa inh: 8

Results for Cc1ccc(C)c(Cn2c(CO)nc3ccccc32)c1 ?
Furin inh: -27; KLK5 inh: 41*; Thrombin inh: 17; FXIa inh: 7; HSV augment: inactive; FXIIa inh: -6

How did O=[N+]([O-])c1cc(C(F)(F)F)ccc1NCCNC(=S)Nc1ccc(Cl)cc1 do in these assays?
Furin inh: -21; KLK5 inh: 5; Thrombin inh: -1; FXIa inh: -4; HSV augment: inactive; FXIIa inh: 27

Results for COc1cccc(C(=O)N/N=C/c2ccc(OC3CSC3)cc2)c1 ?
Furin inh: -15; KLK5 inh: 45*; Thrombin inh: 25; FXIa inh: 19; HSV augment: inactive; FXIIa inh: 25

How did COc1cccc(CN(C)C(=O)CCc2nnc(-c3ccsc3)o2)c1 do in these assays?
Furin inh: -33; KLK5 inh: 3; Thrombin inh: 94*; FXIa inh: 0; HSV augment: inactive; FXIIa inh: 9

Results for Cc1cc(C)c(NC(=O)C(C)Sc2nnc(-c3ccco3)n2-c2ccccc2)c(C)c1 (centres undefined) ?
Furin inh: -17; KLK5 inh: -11; Thrombin inh: 3; FXIa inh: -8; HSV augment: inactive; FXIIa inh: 13

Results for O=C(Nc1ccccc1Cl)C1CC(=O)N(c2ccccc2)C1 (centres undefined) ?
Furin inh: -12; KLK5 inh: 25; Thrombin inh: 5; FXIa inh: 16; HSV augment: inactive; FXIIa inh: 41*

Results for CC(C)CNC(=O)Nc1ccc(F)c(Cl)c1 ?
Furin inh: -8; KLK5 inh: 14; Thrombin inh: 26; FXIa inh: 52*; HSV augment: inactive; FXIIa inh: 30

What do the screens show for `CCOC(=O)c1[nH]c2ccccc2c1NC(=S)Nc1ccccc1`?
Furin inh: -15; KLK5 inh: -9; Thrombin inh: 43*; FXIa inh: 6; FXIIa inh: 15

Results for COC(=O)c1ccc2nc(NC(=O)C(C)C)sc2c1 ?
Furin inh: -14; KLK5 inh: -8; Thrombin inh: -9; FXIa inh: -3; HSV augment: inactive; FXIIa inh: 2

How did Cn1c2c(c3ccccc31)CCSC2=O do in these assays?
Furin inh: -15; KLK5 inh: 2; Thrombin inh: 0; FXIa inh: 11; HSV augment: inactive; FXIIa inh: 71*

Results for COc1ccc(C(=O)NNC(=O)C2CCCN(C3CC(=O)N(c4ccccc4)C3=O)C2)cc1 (centres undefined) ?
Furin inh: -24; KLK5 inh: -10; Thrombin inh: 0; FXIa inh: 2; HSV augment: inactive; FXIIa inh: 7

What do the screens show for `Cc1cc(=O)n2[nH]cnc2n1`?
Furin inh: -18; KLK5 inh: 41*; Thrombin inh: 9; FXIa inh: 18; HSV augment: inactive; FXIIa inh: 24

What do the screens show for `CSc1ccccc1NC(=O)CN(c1cccc(C)c1)S(C)(=O)=O`?
Furin inh: -21; KLK5 inh: -24; Thrombin inh: -3; FXIa inh: -4; HSV augment: inactive; FXIIa inh: 2

How did CC(C(=O)OCC(=O)c1cccc([N+](=O)[O-])c1)N1C(=O)C2C3CCC(C3)C2C1=O (centres undefined) do in these assays?
Furin inh: -18; KLK5 inh: 2; Thrombin inh: 6; FXIa inh: 6; HSV augment: inactive; FXIIa inh: 11

What do the screens show for `NS(=O)(=O)c1cccc(NC(=O)COC(=O)COc2ccc3ccccc3c2)c1`?
Furin inh: -38; KLK5 inh: 5; Thrombin inh: -10; FXIa inh: -1; HSV augment: inactive; FXIIa inh: 5

How did Cc1cccc(C(=O)N/N=C/c2ccc(OC3CSC3)cc2)c1 do in these assays?
Furin inh: -27; KLK5 inh: -23; Thrombin inh: 1; FXIa inh: -8; HSV augment: inactive; FXIIa inh: 10

How did O=c1oc(-c2ccc(Br)o2)nc2ccccc12 do in these assays?
Furin inh: -1; KLK5 inh: 39; Thrombin inh: 10; FXIa inh: 27; HSV augment: inactive; FXIIa inh: 46*

What do the screens show for `CN1C(=O)c2ccc(NC(=O)c3ccc(N4CCCCC4)c([N+](=O)[O-])c3)cc2C1=O`?
Furin inh: -12; KLK5 inh: 1; Thrombin inh: -11; FXIa inh: 8; HSV augment: inactive; FXIIa inh: 12

How did N#CCCN(CCC#N)C(=S)NC1CC2C=CC1C2 (centres undefined) do in these assays?
Furin inh: -9; KLK5 inh: -1; Thrombin inh: -6; FXIa inh: 6; HSV augment: inactive; FXIIa inh: 7
